Only some compounds are listed: those with a hit (about 2.1% of all), similar ones and a draw of the others.
Calpain2 inh: blocks pig calpain II enzyme activity; purified calpain II, fluorogenic peptide substrate, 30 min; inhibition, % at 16 µM; 0.37% of 220,000 active;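 active means inhibition above about 50%, limit read from the data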
Wee1 degr inh: inhibitors of human Wee1 degradation; reporter increase, % at 5 µM; P30291; AID 1321; HeLa Luc-Wee1K328M stability, luciferase luminescence; 100% = proteasome inhibitor MG132 effect; 1.2% of 220,000 active;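 active means activation above the mean of all tested compounds plus 3 SD, set per screening run, cut at about 8.8% in these data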;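 further: cells exposed to compound for 20 h before luminescence read; 0% = DMSO alone and 100% = MG132 at 30 µM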
L929 necroptosis: L929 zVAD cell death inhibition. viability rescue, % at 10 µM. L929 zVAD necroptosis rescue, ATP luminescence, 24 h; with zVAD 60 µM. AID 1377. 0.38% of 220,000 active;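 active means activation, scaled between plate controls, above about 75%, limit read from the data; inactive means activation under that limit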;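 further: 0% = zVAD with DMSO and 100% = DMSO alone without zVAD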
Pf gametocyte: inhibitors of late stage P. falciparum gametocyte viability. P. falciparum stage V gametocytes, ATP luminescence, 24 h. inhibition, % at 10.9 µM. 0.065% of 150,000 active. AID 743093;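 active means inhibition above the mean plus 3 SD of compounds within the control limits, set per campaign, cut at about 38% in these data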;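 further: 0% = DMSO wells and 100% = medium only without gametocytes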
RBBP9 inh: blocks human serine hydrolase RBBP9; inhibition, % at 7.94 µM; O75884; recombinant RBBP9, FP-Rh probe fluorescence polarization; 0.2% of 220,000 active;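 active means inhibition above the campaign mean of all tested compounds plus 3 SD, cut at about 14% in these data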;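 further: plate controls were DMSO wells with RBBP9 for no effect and wells lacking RBBP9 protein for full effect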
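Measured by – fluorescence polarization · Test system – RBBP9 protein · Input – 2.5 µM RBBP9 dispensing solution, before mixing · Measure – percent inhibition from mP, scaled between DMSO and no-protein wells · Benchmarks – DMSO-treated enzyme wells and wells lacking RBBP9 · Times – preincubation 30 min plus labeling 45 min at 25 °C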
TNF death inh: inhibitors of TNF-alpha induced necroptosis in Jurkat FADD-/- cells; Jurkat FADD-/- TNF necroptosis rescue, ATP luminescence, 24 h; 0 = TNF only, 100 = no-TNF cells; activation (protection from cell death), % at 10 µM; 0.068% of 220,000 active;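 active means activation, meaning protection from cell death, of at least 50% relative to plate controls; inactive means activation below 50%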;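 further: necroptosis triggered by 40 ng/mL TNF-alpha added together with compound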
An asterisk follows results filed as active.

`Cc1ccc(N2CCN(C(=O)c3ccccc3NC(=O)/C=C\C(=O)O)CC2)cc1` gave Calpain2 inh -2, Wee1 degr inh -3, L929 necroptosis 0, RBBP9 inh -7 and TNF death inh -1.
`CC(=O)Nc1ccc(S(=O)(=O)Nc2cccc3[nH]ncc23)cc1` gave Calpain2 inh 51*, Wee1 degr inh -1, L929 necroptosis 6, Pf gametocyte 10, RBBP9 inh -7 and TNF death inh -3.
O=C(N/N=C/c1ccc(Br)s1)c1ccccc1[N+](=O)[O-] was read as Calpain2 inh 8, Wee1 degr inh -2, L929 necroptosis 0, RBBP9 inh -3 and TNF death inh -3.
For COc1cc(CNC2CCCC2)cc(Br)c1OCC(=O)Nc1ccccc1C the results were Calpain2 inh 26, Wee1 degr inh -4, L929 necroptosis 0, Pf gametocyte 6, RBBP9 inh -4 and TNF death inh 2.
For CN(C(=O)c1c(Br)cnn1C)C12CC3CC(CC(C3)C1)C2 the results were Calpain2 inh -3, Wee1 degr inh 0, L929 necroptosis 1, Pf gametocyte 4, RBBP9 inh 1 and TNF death inh 1.
CCOC(=O)C1=C(CNC(C)(C)CC(C)(C)C)NC(=O)NC1c1cccc([N+](=O)[O-])c1 (stereo not drawn) was read as Calpain2 inh 61*, Wee1 degr inh -2, L929 necroptosis 1, Pf gametocyte -11, RBBP9 inh -12 and TNF death inh 0.
`S=c1[nH]nc(CSCc2ccccc2Cl)n1C1CCCCC1` gave Calpain2 inh 65*, Wee1 degr inh 1, L929 necroptosis 1, Pf gametocyte 16, RBBP9 inh 0 and TNF death inh 3.
Screening Cc1csc(NC(=O)Nc2ccc(Cl)cc2)n1 returned Calpain2 inh -19, Wee1 degr inh 8.9*, L929 necroptosis 23, RBBP9 inh -8 and TNF death inh 2.
Screening CCOC(=O)c1[nH]c2ccc(Br)cc2c1NC(=O)CCN1CCCC(C)(C)C1 returned Calpain2 inh 28, Wee1 degr inh -2, Pf gametocyte 8, RBBP9 inh -7 and TNF death inh 3.
`Cn1c(NCc2ccco2)nc2c1c(=O)n(Cc1ccc(Cl)c(Cl)c1)c(=O)n2C` gave Calpain2 inh 86*, Wee1 degr inh 0, L929 necroptosis 4, Pf gametocyte 13, RBBP9 inh -2 and TNF death inh -3.
Screening CC(C)CCNC(=O)C12CN(Cc3ccccc3)CC1C(c1ccc([N+](=O)[O-])cc1)=NO2 (stereo not drawn) returned Calpain2 inh 58*, Wee1 degr inh -3, L929 necroptosis 0, Pf gametocyte -5, RBBP9 inh -9 and TNF death inh -2.
Screening Cc1cccc(N/C=C/C(=C(C#N)C#N)N(C)C)c1 returned Calpain2 inh 60*, Wee1 degr inh -1, L929 necroptosis 1, RBBP9 inh -6 and TNF death inh -2.
`Cc1ccc(-n2[nH]c3c4c(ccc3c2=O)C(=O)c2ccccc2C4=O)cc1` gave Calpain2 inh 7, Wee1 degr inh 2, L929 necroptosis 2, Pf gametocyte 61*, RBBP9 inh 3 and TNF death inh 0.
Screening C=C1C(=O)O[C@@H]2C[C@@H](C)[C@@H]3C=CC(=O)[C@@]3(C)[C@@H](OC(C)=O)[C@H]12 returned Calpain2 inh -16, L929 necroptosis 130*, Pf gametocyte 13 and TNF death inh 33.
For CCOC(=O)c1c(C)oc2c1c(CN1CCN(C(=O)OCC)CC1)c(O)c1ccccc12 the results were Calpain2 inh -3, Wee1 degr inh 0, L929 necroptosis 2, Pf gametocyte 22, RBBP9 inh 0 and TNF death inh 1.
`O=C(O)c1ccc(N/N=C/c2ccc(OC(=O)c3cccc(Cl)c3)cc2)cc1` gave Calpain2 inh 55*, Wee1 degr inh -2, L929 necroptosis 0, Pf gametocyte -5, RBBP9 inh -1 and TNF death inh -1.
For O=C(O)CN1CCN(Cc2ccccc2F)C1=O the results were Calpain2 inh -38, Wee1 degr inh 1, L929 necroptosis 2, Pf gametocyte -52, RBBP9 inh -3 and TNF death inh 1.
Screening CC(C)(C)C1CCC(C(=O)OCC(=O)N2CCN(C(=O)c3ccco3)CC2)CC1 (stereo not drawn) returned Calpain2 inh 47, Wee1 degr inh 4, L929 necroptosis 1, Pf gametocyte 6, RBBP9 inh -3 and TNF death inh -1.

Assay outcomes (PubChem)
